In ChEMBL document CHEMBL1135567, “Synthesis and structure-activity relationships of an orally available and long-acting analgesic peptide, N(alpha)-amidino-Tyr-D-Arg-Phe-MebetaAla-OH (ADAMB)” (J Med Chem, 2002):

What was measured:
Mus musculus [1] = experiment: (§1) In vivo antinociceptive activity expressed as ED50 administered perorally for tail pressure test; conditions: po
[2] = Ratio of ED50 value administered subcutaneously to that of perorally.; format: functional
Summary of the method: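 Mouse tail pressure test ED50 values obtained after sc and po dosing by Litchfield–Wilcoxon at peak activity. The sc ED50 divided by the po ED50 is expressed as a percentage.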

Mus musculus [3] = experiment: In vivo antinociceptive activity expressed as ED50 administered perorally for tail pressure test in mice; conditions: po
Mus musculus [4] = experiment: as §1; conditions: po; remark: listed apart in the source

## CN1CC[C@]23c4c5ccc(O)c4O[C@H]2[C@@H](O)C=C[C@H]3[C@H]1C5 [MORPHINE]
Mus musculus [1]
  ED50: 1.7 mg/kg
[2]
  Ratio: 15
Mus musculus [3]
  ED50: 3.3 mg/kg
Mus musculus [4]
  ED50: 15 mg/kg
